For series [1], the species on record is Rattus norvegicus. Kind of series: Tested in vitro for LH release from cultured rat pituitary cells, activity is expressed as pD2 value. The series is classed as functional, Pituitary gland cell. A digest of the protocol:
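Cultured rat pituitary cells; LH release measured across agonist concentrations; pD2 = negative log of agonist concentration giving 50% of maximal LH release.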

The subject of another series is chymotrypsin. Briefly: Chymotrypsin degradation half-life was determined. The series is classed as ADME.
Series [2] in a line: Clearance in rat after iv dose (100 ug/kg). The following applies: in vivo, 0.1 mg/kg. The series is classed as ADME, organism-based. A digest of the protocol:
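Castrate male rats given 100 μg/kg iv bolus; blood sampled over 6 h with EDTA anticoagulant. Plasma levels by RIA with antibody recognizing C-terminal Leu-Arg-Pro-NHEt or Leu-Arg-Pro-GlyNH₂ (rabbit antisera C-402 with [125I-Tyr⁵]leuprolide tracer, or 5328W with [125I-Tyr⁵,DLys⁶]LHRH). AUC by trapezoidal rule; whole-body clearance = dose/AUC, mL/min per kg.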

The species named for series [3] is Rattus norvegicus. Kind of series: Intestinal stability against rat jejunum sac, activity is expressed as T1/2. It counts as functional. A digest of the protocol: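 Rat jejunal sac in vitro; T1/2 taken as time, in min, for lumenal compound concentration to fall by 50%.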

Square brackets hold non-standard residues; d marks the D form. Peptide text beside a SMILES is read from it. 1Nal = N[C@@H](Cc1cccc2ccccc12)C(=O)O; NMeF = CN[C@@H](Cc1ccccc1)C(=O)O; pGlu = O=C1CC[C@@H](C(=O)O)N1; NMeS = CN[C@@H](CO)C(=O)O Some results are limits rather than exact numbers.

The record followed here is ChEMBL document CHEMBL1126585, “Effect of N-methyl substitution of the peptide bonds in luteinizing hormone-releasing hormone agonists” (J Med Chem, 1993).

In the series listed under Rattus norvegicus [1], `CC(C)C[C@H](NC(=O)[C@@H](Cc1ccc2ccccc2c1)NC(=O)[C@H](Cc1ccc(O)cc1)N(C)C(=O)[C@H](CO)NC(=O)[C@H](Cc1c[nH]c2ccccc12)NC(=O)[C@H](Cc1c[nH]cn1)NC(=O)[C@@H]1CCC(=O)N1)C(=O)N[C@@H](CCCN=C(N)N)C(=O)N1CCC[C@H]1C(=O)NCC(N)=O` showed a pD2 of 10.95. In addition, the half-life (as a rule, the time in which the quantity being followed falls by half) in the series on chymotrypsin was over 60 min. Moreover, the clearance (commonly the volume of plasma or blood freed of the substance per unit of time) in series [2] was determined as 3.4 mL/min/kg. In the series filed under Rattus norvegicus [3], this compound came in with a T1/2 of 33 min.
For `CCNC(=O)[C@@H]1CCCN1C(=O)[C@H](CCCN=C(N)N)NC(=O)[C@H](CC(C)C)NC(=O)[C@@H](Cc1c[nH]c2ccccc12)NC(=O)[C@H](Cc1ccc(O)cc1)NC(=O)[C@H](CO)NC(=O)[C@H](Cc1c[nH]c2ccccc12)NC(=O)[C@H](Cc1ccccc1)N(C)C(=O)[C@@H]1CCC(=O)N1` ([pGlu][NMeF]WSY[dW]LRP-NHEt), the half-life with chymotrypsin came out at 3.7 min. For the same compound, the clearance in series [2] is 44.5 mL/min/kg. Moreover, the T1/2 in the series filed under Rattus norvegicus [3] came out at 44.4 min.
The corresponding values for `CCNC(=O)[C@@H]1CCCN1C(=O)[C@H](CCCN=C(N)N)NC(=O)[C@H](CC(C)C)NC(=O)[C@@H](CC(C)C)NC(=O)[C@H](Cc1ccc(O)cc1)NC(=O)[C@H](CO)NC(=O)[C@H](Cc1cccc2ccccc12)NC(=O)[C@H](Cc1c[nH]cn1)NC(=O)[C@@H]1CCC(=O)N1` ([pGlu]H[1Nal]SY[dL]LRP-NHEt) are over 15 min, 28.4 mL/min/kg and 25 min.
For `CCNC(=O)[C@@H]1CCCN1C(=O)[C@H](CCCNC(=N)N)NC(=O)[C@H](CC(C)C)NC(=O)[C@@H](CC(C)C)NC(=O)[C@H](Cc1ccc(O)cc1)NC(=O)[C@H](CO)NC(=O)[C@H](Cc1c[nH]c2ccccc12)NC(=O)[C@H](Cc1c[nH]cn1)NC(=O)[C@@H]1CCC(=O)N1` [LEUPROLIDE], in that order: 1 min, 9 mL/min/kg and 4 min.
Compound `CC(C)C[C@H](NC(=O)[C@@H](Cc1ccc2ccccc2c1)NC(=O)[C@H](Cc1ccc(O)cc1)NC(=O)[C@H](CO)NC(=O)[C@H](Cc1c[nH]c2ccccc12)NC(=O)[C@H](Cc1cnc[nH]1)NC(=O)[C@@H]1CCC(=O)N1)C(=O)N[C@@H](CCCNC(=N)N)C(=O)N1CCC[C@H]1C(=O)NCC(N)=O` [NAFARELIN] yielded a pD2 in the series listed under Rattus norvegicus [1] of 11.05. In the series with chymotrypsin, this compound returned a half-life of 0.5 min. The clearance in series [2] was found to be 5.5 mL/min/kg.
`CC(C)C[C@H](NC(=O)[C@@H](Cc1ccc2ccccc2c1)NC(=O)[C@H](Cc1ccc(O)cc1)NC(=O)[C@H](CO)N(C)C(=O)[C@H](Cc1c[nH]c2ccccc12)NC(=O)[C@H](Cc1c[nH]cn1)NC(=O)[C@@H]1CCC(=O)N1)C(=O)N[C@@H](CCCN=C(N)N)C(=O)N1CCC[C@H]1C(=O)NCC(N)=O` had a pD2 in the series filed under Rattus norvegicus [1] of 11.3. Moreover, the half-life with chymotrypsin was over 60 min. In series [2], the clearance worked out at 27.6 mL/min/kg. In the series filed under Rattus norvegicus [3], this compound registered a T1/2 of 47 min.
In the series listed under Rattus norvegicus [1], `CCNC(=O)[C@@H]1CCCN1C(=O)[C@H](CCCN=C(N)N)NC(=O)[C@H](CC(C)C)N(C)C(=O)[C@@H](CC(C)C)NC(=O)[C@H](Cc1ccc(O)cc1)NC(=O)[C@H](CO)NC(=O)[C@H](Cc1c[nH]c2ccccc12)NC(=O)[C@H](Cc1c[nH]cn1)NC(=O)[C@@H]1CCC(=O)N1` gave a pD2 of 10.45. This compound also came in with a half-life with chymotrypsin of 1 min. This compound also came in with a clearance in series [2] of 8.3 mL/min/kg. Besides, in the series filed under Rattus norvegicus [3], the T1/2 is 4.1 min.
`CCNC(=O)[C@@H]1CCCN1C(=O)[C@H](CCCN=C(N)N)NC(=O)[C@H](CC(C)C)NC(=O)[C@@H](CC(C)C)NC(=O)[C@H](Cc1ccc(O)cc1)NC(=O)[C@H](CO)N(C)C(=O)[C@H](Cc1c[nH]c2ccccc12)NC(=O)[C@H](Cc1c[nH]cn1)NC(=O)[C@@H]1CCC(=O)N1` ([pGlu]HW[NMeS]Y[dL]LRP-NHEt) gave a half-life in the series with chymotrypsin of over 60 min. The compound also had a clearance in series [2] of 16.9 mL/min/kg. In the series listed under Rattus norvegicus [3], this compound had a T1/2 of over 90 min.
Take `CCNC(=O)[C@@H]1CCCN1C(=O)[C@H](CCCN=C(N)N)N(C)C(=O)[C@H](CC(C)C)NC(=O)[C@@H](CC(C)C)NC(=O)[C@H](Cc1ccc(O)cc1)NC(=O)[C@H](CO)NC(=O)[C@H](Cc1c[nH]c2ccccc12)NC(=O)[C@H](Cc1c[nH]cn1)NC(=O)[C@@H]1CCC(=O)N1`: in the series filed under Rattus norvegicus [1], the pD2 was 7. This compound registered a half-life in the series with chymotrypsin of 1 min. The compound further came in with a T1/2 in the series filed under Rattus norvegicus [3] of 6.6 min.
